Measured values gathered from unrelated publications.
Protocols differ between the studies behind these lines.
KIT T670I/V559D: Mast/stem cell growth factor receptor Kit (KIT, Homo sapiens, UniProt P10721, T670I/V559D)
KIT L576P: Mast/stem cell growth factor receptor Kit (KIT, Homo sapiens, UniProt P10721, L576P)

Cc1ccc(NC(=O)c2ccnc(C(F)(F)F)c2)cc1-c1cc(OCCO)nc(N2CCOCC2)c1  remaining binding (Mast/stem cell growth factor receptor Kit (KIT, Homo sapiens, UniProt P10721, D816H); binding; 1 µM): 99%
COc1ccc2oc(-c3ccc4nc(N)oc4c3)c/c(=N\c3ccccc3NC(=O)CCN)c2c1  remaining signal (Mast/stem cell growth factor receptor Kit (KIT, Homo sapiens, UniProt P10721, V654A); cell-free assay; 1 µM): 102%
N#Cc1ccc(NC(=O)Nc2ccccc2)cc1  remaining binding (KIT T670I/V559D; cell-free assay; competition with immobilised ligand; 25 µM): 57%
CN1CCN(C(=O)c2ccc(NC(=O)Nc3ccc(N(C)c4ccnc(Nc5ccc(CS(C)(=O)=O)cc5)n4)cc3)cc2)CC1  remaining binding (Mast/stem cell growth factor receptor Kit (KIT, Homo sapiens, UniProt P10721); binding; competition with immobilised ligand; 1 µM): 0%
CCCCC(=O)Nc1ccc(-c2ccc3ncn(CCC)c(=O)c3c2)cn1  remaining binding (KIT L576P; binding; competition with immobilised ligand; 0.5 µM): 87%
C=CC(=O)N1CCC([C@@H]2CCNc3c(C(N)=O)c(-c4ccc(Oc5ccccc5)cc4)nn32)CC1  inhibition (KIT L576P; enzyme activity; inhibitor; 1 µM): 5%
C[C@H]1CC[C@H](n2c3cnccc3c3cnc(Nc4ccc5c(n4)CCN(C(=O)CO)C5)nc32)CC1  remaining signal (Mast/stem cell growth factor receptor Kit (KIT, Homo sapiens, UniProt P10721, A829P); cell-free assay; 1 µM): 36%
CC#CC(=O)N1CCC[C@H]1c1nc(-c2ccc(C(=O)Nc3ccccn3)cc2)c2c(N)nccn12  inhibition (Mast/stem cell growth factor receptor Kit (KIT, Homo sapiens, UniProt P10721, V559D/V654A); enzyme activity; inhibitor; 1 µM): 0%
COc1ccc2[nH]c3c4[nH]c5ccc(OC)cc5c4c4c(c3c2c1)C(=O)NC4=O  remaining binding (KIT T670I/V559D; binding; 1 µM): 49%
C1=C/COCc2cc(ccc2OCCN2CCCC2)Nc2nccc(n2)-c2cccc(c2)COC/1  remaining binding (Mast/stem cell growth factor receptor Kit, autoinhibited (KIT, Homo sapiens, UniProt P10721); binding; 0.1 µM): 17%
CO[C@@H]1[C@H](N(C)C(=O)c2ccccc2)C[C@H]2O[C@]1(C)n1c3ccccc3c3c4c(c5c6ccccc6n2c5c31)C(=O)NC4  inhibition (Mast/stem cell growth factor receptor Kit (KIT, Homo sapiens, UniProt P10721, D816V); enzyme activity; inhibitor; 1 µM): 96%
C#Cc1cnc(Nc2ccnc(CO)c2)nc1Nc1ccccc1S(C)(=O)=NC#N (stereo not drawn)  remaining signal (KIT T670I/V559D; cell-free assay; 1 µM): 79%
